The text below walks through data of ChEMBL document CHEMBL1770143, “Biological evaluation of 3'-O-alkylated analogs of salacinol, the role of hydrophobic alkyl group at 3' position in the side chain on the α-glucosidase inhibitory activity” (Bioorg Med Chem Lett, 2011).

Assay [1] deals with T1, Sucrase-isomaltase, intestinal (Rattus norvegicus, UniProt P23739). In words: Inhibition of rat small intestinal sucrase after 30 mins by glucose-oxidase method. An outline of the steps:
(§1)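 Enzyme source was rat small-intestinal brush border membrane vesicles suspended in 0.1 M maleate buffer, pH 6.0. Substrate solutions, prior to mixing, were maltose 74 mM (maltase), sucrose 74 mM (sucrase) and isomaltose 7.4 mM (isomaltase). Substrate, inhibitor and enzyme were incubated at 37 °C for 30 min, then stopped by 2 min boiling. Released glucose was measured by glucose oxidase. Final DMSO was 2.5%.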

For assay [2], the target named is T1, Sucrase-isomaltase, intestinal. In words: Inhibition of rat small intestinal isomaltase after 30 mins by glucose-oxidase method. An outline of the steps: as §1
For assay [3] the target is unchanged. In words: Competitive inhibition of rat intestinal isomaltase.
For assay [4] the target is unchanged. As to the kind of experiment: Competitive inhibition of rat intestinal sucrase.

T1 sequence (P23739 1-1013 limits assumed): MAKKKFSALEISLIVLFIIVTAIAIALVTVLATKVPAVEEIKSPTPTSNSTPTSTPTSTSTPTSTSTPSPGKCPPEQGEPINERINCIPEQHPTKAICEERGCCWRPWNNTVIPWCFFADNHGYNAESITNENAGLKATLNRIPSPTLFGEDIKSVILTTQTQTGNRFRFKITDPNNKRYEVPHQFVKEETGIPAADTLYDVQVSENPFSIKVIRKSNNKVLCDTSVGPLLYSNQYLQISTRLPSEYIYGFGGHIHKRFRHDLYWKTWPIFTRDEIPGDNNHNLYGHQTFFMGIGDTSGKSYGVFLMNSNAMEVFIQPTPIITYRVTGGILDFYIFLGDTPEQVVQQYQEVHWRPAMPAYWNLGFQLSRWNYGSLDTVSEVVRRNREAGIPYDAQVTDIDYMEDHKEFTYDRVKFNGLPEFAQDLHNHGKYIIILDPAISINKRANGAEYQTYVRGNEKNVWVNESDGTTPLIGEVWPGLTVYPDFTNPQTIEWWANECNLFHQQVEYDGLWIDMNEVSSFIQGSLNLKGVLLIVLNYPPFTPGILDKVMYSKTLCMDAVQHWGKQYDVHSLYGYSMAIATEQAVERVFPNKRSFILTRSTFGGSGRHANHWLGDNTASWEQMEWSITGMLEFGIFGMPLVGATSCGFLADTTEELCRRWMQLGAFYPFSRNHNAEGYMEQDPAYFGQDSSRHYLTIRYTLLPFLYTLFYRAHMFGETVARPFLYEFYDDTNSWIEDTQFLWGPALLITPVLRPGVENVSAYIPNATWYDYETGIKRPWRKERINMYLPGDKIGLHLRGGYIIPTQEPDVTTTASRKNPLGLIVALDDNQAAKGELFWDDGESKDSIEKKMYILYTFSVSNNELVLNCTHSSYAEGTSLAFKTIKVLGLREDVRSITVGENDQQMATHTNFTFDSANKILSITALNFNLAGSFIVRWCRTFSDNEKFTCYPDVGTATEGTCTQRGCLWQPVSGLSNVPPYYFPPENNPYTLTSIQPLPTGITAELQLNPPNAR
T1 sequence (P23739 1014-1841 limits assumed): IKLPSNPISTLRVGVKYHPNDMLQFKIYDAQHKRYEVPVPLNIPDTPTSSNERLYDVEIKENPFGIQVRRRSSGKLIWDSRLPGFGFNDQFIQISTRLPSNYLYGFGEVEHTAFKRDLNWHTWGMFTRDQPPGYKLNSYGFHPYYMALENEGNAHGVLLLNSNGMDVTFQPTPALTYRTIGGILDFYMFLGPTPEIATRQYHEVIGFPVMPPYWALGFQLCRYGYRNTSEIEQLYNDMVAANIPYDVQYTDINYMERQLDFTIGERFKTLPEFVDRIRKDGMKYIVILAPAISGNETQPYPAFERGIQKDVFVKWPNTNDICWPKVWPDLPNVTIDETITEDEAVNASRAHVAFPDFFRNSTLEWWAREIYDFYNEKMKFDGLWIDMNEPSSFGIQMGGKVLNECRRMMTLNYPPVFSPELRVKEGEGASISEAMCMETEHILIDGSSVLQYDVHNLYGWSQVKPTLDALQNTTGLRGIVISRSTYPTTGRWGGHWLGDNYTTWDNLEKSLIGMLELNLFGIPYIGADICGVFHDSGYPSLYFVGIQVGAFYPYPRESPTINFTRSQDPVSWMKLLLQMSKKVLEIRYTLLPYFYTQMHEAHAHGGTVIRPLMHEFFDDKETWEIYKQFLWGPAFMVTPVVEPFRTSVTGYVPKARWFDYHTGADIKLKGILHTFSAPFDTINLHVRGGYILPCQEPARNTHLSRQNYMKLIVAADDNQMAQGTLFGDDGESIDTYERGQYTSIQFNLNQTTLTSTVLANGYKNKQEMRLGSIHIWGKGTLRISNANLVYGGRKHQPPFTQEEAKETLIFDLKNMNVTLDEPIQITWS

As for `CO[C@@H](CO)[C@H](O)C[S+]1C[C@@H](O)[C@H](O)[C@H]1CO` (single isomer, unassigned), the IC50 in assay [1] was found to be 460 nM; in assay [2], 390 nM. In the same order, the values of `CCO[C@@H](CO)[C@H](O)C[S+]1C[C@@H](O)[C@H](O)[C@H]1CO` (single isomer, unassigned) are 120 nM and 270 nM. Taken in the same sequence, the figures for `CCCCCCCCCCCCCO[C@@H](CO)[C@H](O)C[S+]1C[C@@H](O)[C@H](O)[C@H]1CO` (single isomer, unassigned) were 1300 nM and 950 nM.

As for `OC[C@H](OCc1ccccc1)[C@H](O)C[S+]1C[C@@H](O)[C@H](O)[C@H]1CO` (single isomer, unassigned), half-maximal inhibition in assay [1] (IC50) required 320 nM. In the case of `O=S(=O)([O-])O[C@@H](CO)[C@H](O)C[S@+]1C[C@@H](O)[C@H](O)[C@H]1CO` [SALACINOL], the Ki was 1410 nM in assay [3] and 957 nM in assay [4].

A word on the IC50: it is the concentration that gives 50% inhibition. A higher IC50 goes with a need for much substance. Usually Ki stands for the equilibrium dissociation constant of an inhibitor or competing ligand from its target. Low readings indicate tighter binding, high ones weaker binding.
